According to ChEMBL document CHEMBL2331212 (Bioorg Med Chem, 2013):
Values joined by “and” are separate entries in the source; they are usually repeats but may differ in a detail not shown here. Equal values may be shown once. Active and inactive are the calls of the source. The rule behind the calls is not given here.

How the values were obtained:
D(3) dopamine receptor = D(3) dopamine receptor (Homo sapiens, UniProt P35462); experiment: Displacement of [3H]spiperone from human dopamine D3 receptor expressed in CHO cells; assay type: cell-based
D(3) dopamine receptor, sequence (P35462 whole entry): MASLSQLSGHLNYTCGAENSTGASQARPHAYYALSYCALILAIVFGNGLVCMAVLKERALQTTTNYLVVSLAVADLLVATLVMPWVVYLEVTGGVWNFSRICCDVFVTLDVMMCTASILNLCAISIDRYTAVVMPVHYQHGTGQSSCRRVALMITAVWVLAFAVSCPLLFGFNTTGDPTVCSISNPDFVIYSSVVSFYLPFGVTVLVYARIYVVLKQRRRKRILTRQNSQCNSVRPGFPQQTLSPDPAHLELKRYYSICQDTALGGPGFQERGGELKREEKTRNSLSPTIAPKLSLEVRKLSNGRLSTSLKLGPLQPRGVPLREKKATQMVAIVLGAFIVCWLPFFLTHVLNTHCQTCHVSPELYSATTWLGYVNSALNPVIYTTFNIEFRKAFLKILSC

D(2) dopamine receptor [1] = molecular target: T1, D(2) dopamine receptor (Homo sapiens, UniProt P14416); experiment: Displacement of [3H]spiperone from human dopamine D2short receptor expressed in CHO cells; assay type: cell-based
T1 sequence (P14416 whole entry): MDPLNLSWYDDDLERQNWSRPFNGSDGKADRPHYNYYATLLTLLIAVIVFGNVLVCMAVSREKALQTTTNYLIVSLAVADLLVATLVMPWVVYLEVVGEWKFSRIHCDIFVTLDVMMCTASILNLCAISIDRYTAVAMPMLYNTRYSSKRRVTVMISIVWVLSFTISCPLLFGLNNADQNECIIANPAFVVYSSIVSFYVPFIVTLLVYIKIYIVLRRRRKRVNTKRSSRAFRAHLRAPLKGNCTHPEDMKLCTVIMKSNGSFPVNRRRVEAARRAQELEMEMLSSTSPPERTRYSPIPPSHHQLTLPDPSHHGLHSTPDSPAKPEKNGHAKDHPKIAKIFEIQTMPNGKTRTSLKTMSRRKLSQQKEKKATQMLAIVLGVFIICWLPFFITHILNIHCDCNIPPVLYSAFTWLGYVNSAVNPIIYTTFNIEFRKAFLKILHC

D(4) dopamine receptor = molecular target: T2, D(4) dopamine receptor (Homo sapiens, UniProt P21917); experiment: Displacement of [3H]spiperone from human dopamine D4.4 receptor expressed in CHO cells; assay type: cell-based
T2 sequence (P21917 whole entry): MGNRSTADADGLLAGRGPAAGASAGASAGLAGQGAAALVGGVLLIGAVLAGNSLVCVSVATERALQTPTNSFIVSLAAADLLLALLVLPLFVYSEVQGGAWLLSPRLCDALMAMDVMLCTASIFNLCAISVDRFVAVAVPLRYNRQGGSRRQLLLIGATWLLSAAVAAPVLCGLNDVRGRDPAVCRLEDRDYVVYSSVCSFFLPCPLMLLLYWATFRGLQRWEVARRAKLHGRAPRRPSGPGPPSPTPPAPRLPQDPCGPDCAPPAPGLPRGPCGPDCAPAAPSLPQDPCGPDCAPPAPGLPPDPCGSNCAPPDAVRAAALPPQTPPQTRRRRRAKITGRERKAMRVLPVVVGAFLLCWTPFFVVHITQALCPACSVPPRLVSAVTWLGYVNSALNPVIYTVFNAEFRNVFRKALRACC

D(2) dopamine receptor [2] = molecular target: T1, D(2) dopamine receptor; experiment: Displacement of [3H]spiperone from human dopamine D2long receptor expressed in CHO cells; assay type: cell-based
D(1A) dopamine receptor = D(1A) dopamine receptor (Bos taurus, UniProt Q95136); experiment: Displacement of [3H]SCH23390 from dopamine D1 receptor in bovine striatum
D(1A) dopamine receptor, sequence (Q95136 whole entry): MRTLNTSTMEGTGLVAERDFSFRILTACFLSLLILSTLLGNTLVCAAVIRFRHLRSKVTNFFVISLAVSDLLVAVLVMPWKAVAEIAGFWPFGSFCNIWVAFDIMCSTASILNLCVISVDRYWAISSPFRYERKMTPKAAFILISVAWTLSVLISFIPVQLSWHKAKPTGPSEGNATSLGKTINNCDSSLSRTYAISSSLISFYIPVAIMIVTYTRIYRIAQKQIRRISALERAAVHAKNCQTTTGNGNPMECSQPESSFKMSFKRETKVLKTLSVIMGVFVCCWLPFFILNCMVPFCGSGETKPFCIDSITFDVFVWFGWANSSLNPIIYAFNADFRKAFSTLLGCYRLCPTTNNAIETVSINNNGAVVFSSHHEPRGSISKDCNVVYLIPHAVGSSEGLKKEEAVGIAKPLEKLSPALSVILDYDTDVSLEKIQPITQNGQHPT
How it was run: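 Bovine striatal homogenate was incubated with [3H]SCH 23390 and test compounds under the same binding conditions as the D2-family assays. Competition curves were fitted by sigmoid non-linear regression with logEC50 and Hill coefficient free. EC50 was converted to Ki by Cheng–Prusoff. Each experiment was run in triplicate.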

[3] = molecular target: T3, D(4) dopamine receptor (Homo sapiens) (UniProt P21917); experiment: Partial agonist activity at human D4.4 receptor expressed in CHO cells assessed as inhibition of forskolin-stimulated cAMP accumulation after 20 mins by luminescence assay relative to quinpirole; assay type: functional, cell-based
T3 sequence (whole entry): T2 sequence (P21917 whole entry)
How it was run: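 CHO cells expressing D4.4 were seeded 24 h ahead at 10,000 cells/well and washed with Krebs Ringer buffer, pH 7.4. Cells were exposed to graded compound concentrations with forskolin for 20 min at 25 °C. cAMP was read by cAMP-Glo luminescence, a PKA–luciferase readout. Quinpirole served as the reference full agonist. EC50 and Emax were taken from at least three experiments, each in triplicate.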

[4] = molecular target: T3, D(4) dopamine receptor (Homo sapiens); experiment: Antagonist activity at human D4.4 receptor expressed in CHO cells assessed as inhibition of quinpirole-induced reduction in cAMP accumulation after 20 mins by luminescence assay; assay type: functional, cell-based

SMILES | Ki (D(3) dopamine receptor) | Ki (D(2) dopamine receptor [1]) | Ki (D(4) dopamine receptor) | Ki (D(2) dopamine receptor [2]) | Ki (D(1A) dopamine receptor) | Efficacy [3] | inhibition [4]
c1ccc(-n2cc(CN3CCN(c4cc5ccc4CCc4ccc(cc4)CC5)CC3)cn2)cc1 | 18 nM | 28 nM | 45 nM | 39 nM | 2600 nM | – | –
c1ccc(N2CCN(Cc3cnn(-c4ccccc4)c3)CC2)cc1 | – | – | – | – | 1600 nM | 40% | –
c1ccc(N2CCN(Cc3cnn(-c4cc5ccc4CCc4ccc(cc4)CC5)c3)CC2)cc1 | 20 nM and 23 nM | 33 nM and 240 nM | 2.5 nM and 4.5 nM | 55 nM and 350 nM | 1500 nM and 1700 nM | 19% | Active
NCCc1ccc(O)c(O)c1 [DOPAMINE] | – | – | – | – | 440 nM | – | –
